Test results published in ChEMBL document CHEMBL4014268, “Phenolic Compounds from the Lichen Lobaria orientalis” (J Nat Prod, 2017).
The source made the active and inactive calls.

What was measured:
Format in all cases: functional, cell-based
MCF7 = assay: Cytotoxicity against human MCF7 cells at 100 ug/ml by SRB assay
In short: (§1)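 Single-concentration screen at 100 μg/mL against four human cancer lines: HepG2 (liver hepatocellular carcinoma), MCF-7 (breast), NCI-H460 (lung) and HeLa (epithelial carcinoma). Cell viability was read by sulforhodamine B staining, with camptothecin as the positive control.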

NCI-H460 = assay: Cytotoxicity against human NCI-H460 cells at 100 ug/ml by SRB assay; in short: as §1
HepG2 = assay: Cytotoxicity against human HepG2 cells at 100 ug/ml by SRB assay; in short: as §1
HeLa = assay: Cytotoxicity against human HeLa cells at 100 ug/ml by SRB assay; in short: as §1

Measured: Activity

COC(=O)/C=C/c1c(OC)cc(C)c(C(=O)OC)c1Oc1c(O)c(C)c(O)c2c1[C@@H](OC)OC2=O
inactive: MCF7 | NCI-H460 | HepG2 | HeLa

COC(=O)c1c(C)cc(OC)c(CO)c1Oc1c(O)c(C)c(O)c2c1[C@@H](OC)OC2=O
inactive: MCF7 | NCI-H460 | HepG2 | HeLa

COc1cc(C)c2c3c1CO[C@H]1OC(=O)c4c(O)c(C)c(c(c41)O3)OC2=O
inactive: MCF7 | NCI-H460 | HepG2 | HeLa

COC(=O)c1c(C)cc(OC)c(/C=C/C(C)=O)c1Oc1c(O)c(C)c(O)c2c1[C@@H](OC)OC2=O
inactive: MCF7 | NCI-H460 | HepG2 | HeLa

Cc1cc(O)cc(O)c1C(=O)Oc1cc(O)cc(C)c1C(=O)O
inactive: MCF7 | NCI-H460 | HepG2 | HeLa

Cc1cc(O)cc(OC(=O)c2c(C)cc(O)cc2O)c1
inactive: MCF7 | NCI-H460 | HepG2 | HeLa

COc1cc(C)c2c(c1C=O)Oc1c(c(C)c(O)c3c1[C@@H](OC)OC3=O)OC2=O
inactive: MCF7 | NCI-H460 | HepG2 | HeLa
